Test results as given in ChEMBL document CHEMBL1134010, “Syntheses and antifungal activities of novel 3-amido bearing pseudomycin analogues” (Bioorg Med Chem Lett, 2001).
Converted amounts (≈) assume the structure as drawn. Positions of bridges follow the written chain, without caps; N, C: chain ends. Non-standard residues stand in square brackets, D forms with d. Residues, ends and D or L forms follow the SMILES beside them. *: point of attachment. Tetradecanoyl(3R-OH) = CCCCCCCCCCC[C@@H](O)CC(=O)*; Asp(3S-OH) = N[C@H](C(=O)O)[C@H](O)C(=O)O; Thr(4-Cl) = N[C@H](C(=O)O)[C@H](O)CCl; aThr = C[C@H](O)[C@H](N)C(=O)O; dDab = NCC[C@@H](N)C(=O)O; NHCH2CH2NMe2 = CN(C)CCN*; Dab = NCC[C@H](N)C(=O)O; Dhb = C/C=C(\N)C(=O)O; NHcPr = C1CC1N*

Columns and labels:
[1] = tested on: Aspergillus fumigatus; test: In vitro minimum inhibitory concentration (MIC) against Aspergillus fumigatus.; assay type: functional
In short: (§1)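 Tested against Candida albicans, Cryptococcus neoformans and Aspergillus fumigatus, with PSB as positive control. MIC is taken as the lowest drug concentration giving 90–100% inhibition of visible growth relative to drug-free controls.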

[2] = tested on: Candida albicans; test: In vitro minimum inhibitory concentration (MIC) against Candida albicans.; assay type: functional; in short: as §1
[3] = tested on: Cryptococcus neoformans; test: In vitro minimum inhibitory concentration (MIC) against Cryptococcus neoformans.; assay type: functional; in short: as §1
[4] = tested on: Rattus norvegicus; test: Toxicity at a dose of 50 mg/kg in rats; Death; assay type: organism-based; design: dose 50 mg/kg; settings: in vivo
[5] = tested on: Mus musculus; test: In vivo efficacy against murine systemic Cryptococosis by intraperitoneal administration; assay type: functional; settings: ip
In short: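 Murine systemic cryptococcosis, ip dosing BID ×4 at 5.0, 1.25, 0.312 and 0.078 mg/kg. ED50 is the dose giving 50% survival relative to untreated infected animals.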

[6] = tested on: Mus musculus; test: Survival extension of the mice against Aspergillosis infection at a dose of 20 mg/kg; assay type: functional
[7] = tested on: Mus musculus; test: Toxicity at a dose of 75 mg/kg in mice; Death; settings: in vivo
[8] = tested on: Mus musculus; test: Toxicity at a dose of 100 mg/kg in mice; Death; settings: in vivo
[9] = tested on: Mus musculus; test: Toxicity at a dose of 125 mg/kg in mice; Death; settings: in vivo
[10] = tested on: Mus musculus; test: Compound was dosed four times to outbred, male ICR mice and signs of irritation (erythema, swelling, discoloration, necrosis and tail loss) were observed in tail irritation test; Yes; assay type: ADME, organism-based; settings: in vivo
[11] = tested on: Candida albicans; test: In vivo efficacy against murine Candidiasis dosed four times by intraperitoneal administration post-infection using Reed and Muench method.; assay type: functional; settings: ip
In short: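 Systemic candidiasis in mice, with PSB and amphotericin B as positive controls. Analogues were given at 20, 10 and 5 mg/kg, four doses at 0, 4, 24 and 48 post-infection. ED50 is the dose giving 50% survival relative to untreated infected animals, calculated by the Reed and Muench method.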

[12] = tested on: Mus musculus; test: Survival extension of the mice against Aspergillosis infection at a dose of 1 mg/kg; assay type: functional
In short: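 Murine systemic aspergillosis model, ip. The analogue was given BID at 50, 10 and 1 mg/kg, and survival extension of infected animals was recorded.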

[13] = tested on: Mus musculus; test: In vivo efficacy against murine Candidiasis dosed four times by intraperitoneal administration post-infection using Reed and Muench method; Toxic; assay type: functional, organism-based

| SMILES | MIC [1] | MIC [2] | MIC [3] | Toxicity [4] | ED50 [5] | Survival extension [6] | Toxicity [7] | Toxicity [8] | Toxicity [9] | Tail vein toxicity [10] | ED50 [11] | Survival extension [12] | ED50 [13] |
| --- | --- | --- | --- | --- | --- | --- | --- | --- | --- | --- | --- | --- | --- |
| C/C=C1\NC(=O)[C@H]([C@H](C)O)NC(=O)[C@H](CCN)NC(=O)[C@H](CCCCN)NC(=O)[C@H](CC(=O)O)NC(=O)[C@@H](CCN)NC(=O)[C@@H](NC(=O)C[C@H](O)CCCCCCCCCCC)COC(=O)[C@H]([C@H](O)CCl)NC(=O)[C@H]([C@H](O)C(=O)O)NC1=O [PSEUDOMYCIN B] ({Tetradecanoyl(3R-OH)}-S[dDab]DK[Dab][aThr][Dhb][Asp(3S-OH)][Thr(4-Cl)]; ester 1-C) | > 20 µg/mL | 0.625 µg/mL (≈ 0.517 µM) | 0.01 µg/mL (≈ 0.00828 µM) | Death | 1.8 mg/kg | 46% | Death | Death | Death | – | – | – | – |
| C/C=C1\NC(=O)[C@H]([C@H](C)O)NC(=O)[C@H](CCN)NC(=O)[C@H](CCCCN)NC(=O)[C@H](CC(=O)NCCCN(CC)CC)NC(=O)[C@@H](CCN)NC(=O)[C@@H](NC(=O)C[C@H](O)CCCCCCCCCCC)COC(=O)[C@H]([C@H](O)CCl)NC(=O)[C@H]([C@H](O)C(=O)O)NC1=O | > 20 µg/mL | 20 µg/mL (≈ 15.2 µM) | < 0.01 µg/mL | – | – | – | – | – | – | Active | < 4 mg/kg | – | – |
| C/C=C1\NC(=O)[C@H]([C@@H](C)O)NC(=O)[C@H](CCN)NC(=O)[C@H](CCCCN)NC(=O)[C@H](CC(=O)N[C@@H](CCCCN)C(=O)OC)NC(=O)[C@@H](CCN)NC(=O)[C@@H](NC(=O)C[C@H](O)CCCCCCCCCCC)COC(=O)[C@H]([C@H](O)CCl)NC(=O)[C@H]([C@H](O)C(=O)O)NC1=O | > 20 µg/mL | 1.25 µg/mL (≈ 0.926 µM) | < 0.01 µg/mL | – | – | – | – | Death | Death | – | < 5 mg/kg | – | – |
| C/C=C1\NC(=O)[C@H]([C@H](C)O)NC(=O)[C@H](CCN)NC(=O)[C@H](CCCCN)NC(=O)[C@H](CC(=O)NCCN(C)C)NC(=O)[C@@H](CCN)NC(=O)[C@@H](NC(=O)C[C@H](O)CCCCCCCCCCC)COC(=O)[C@H]([C@H](O)CCl)NC(=O)[C@H]([C@H](O)C(=O)O)NC1=O ({Tetradecanoyl(3R-OH)}-S[dDab]D(NHCH2CH2NMe2)K[Dab][aThr][Dhb][Asp(3S-OH)][Thr(4-Cl)]; ester 1-C) | 5 µg/mL (≈ 3.91 µM) | 0.156 µg/mL (≈ 0.122 µM) | < 0.01 µg/mL | – | 2.5 mg/kg | – | Death | Death | Death | – | < 5 mg/kg | 23% | – |
| C/C=C1\NC(=O)[C@H]([C@H](C)O)NC(=O)[C@H](CCN)NC(=O)[C@H](CCCCN)NC(=O)[C@H](CC(N)=O)NC(=O)[C@@H](CCN)NC(=O)[C@@H](NC(=O)C[C@H](O)CCCCCCCCCCC)COC(=O)[C@H]([C@H](O)CCl)NC(=O)[C@H]([C@H](O)C(=O)O)NC1=O ({Tetradecanoyl(3R-OH)}-S[dDab]NK[Dab][aThr][Dhb][Asp(3S-OH)][Thr(4-Cl)]; ester 1-C) | 10 µg/mL (≈ 8.29 µM) | 2.5 µg/mL (≈ 2.07 µM) | < 0.01 µg/mL | – | – | – | – | – | – | Active | < 0.8 mg/kg | – | – |
| C/C=C1\NC(=O)[C@H]([C@H](C)O)NC(=O)[C@H](CCN)NC(=O)[C@H](CCCCN)NC(=O)[C@H](CC(=O)NC2CC2)NC(=O)[C@@H](CCN)NC(=O)[C@@H](NC(=O)C[C@H](O)CCCCCCCCCCC)COC(=O)[C@H]([C@H](O)CCl)NC(=O)[C@H]([C@H](O)C(=O)O)NC1=O ({Tetradecanoyl(3R-OH)}-S[dDab]D(NHcPr)K[Dab][aThr][Dhb][Asp(3S-OH)][Thr(4-Cl)]; ester 1-C) | 20 µg/mL (≈ 16 µM) | 0.156 µg/mL (≈ 0.125 µM) | < 0.01 µg/mL | – | 2.9 mg/kg | – | – | Death | Death | – | < 5 mg/kg | 29% | – |
| C/C=C1\NC(=O)[C@H]([C@H](C)O)NC(=O)[C@H](CCN)NC(=O)[C@H](CCCCN)NC(=O)[C@H](CC(=O)NCCN)NC(=O)[C@@H](CCN)NC(=O)[C@@H](NC(=O)C[C@H](O)CCCCCCCCCCC)COC(=O)[C@H]([C@H](O)CCl)NC(=O)[C@H]([C@H](O)C(=O)O)NC1=O | 5 µg/mL (≈ 4 µM) | 10 µg/mL (≈ 8 µM) | < 0.01 µg/mL | – | – | – | – | – | – | Active | < 5 mg/kg | – | – |
| C/C=C1\NC(=O)[C@H]([C@H](C)O)NC(=O)[C@H](CCN)NC(=O)[C@H](CCCCN)NC(=O)[C@H](CC(=O)NCCCCCCC)NC(=O)[C@@H](CCN)NC(=O)[C@@H](NC(=O)C[C@H](O)CCCCCCCCCCC)COC(=O)[C@H]([C@H](O)CCl)NC(=O)[C@H]([C@H](O)C(=O)O)NC1=O | > 20 µg/mL | 20 µg/mL (≈ 15.3 µM) | 0.312 µg/mL (≈ 0.239 µM) | – | – | – | – | – | – | – | – | – | Toxic |
